From article PMC11588046 (Proceedings of the National Academy of Sciences of the …, 2024) come the findings set out here.

The target of data set [1] is T1, WT ALK2 (Homo sapiens, UniProt Q04771).
T1 sequence (Q04771 21-509): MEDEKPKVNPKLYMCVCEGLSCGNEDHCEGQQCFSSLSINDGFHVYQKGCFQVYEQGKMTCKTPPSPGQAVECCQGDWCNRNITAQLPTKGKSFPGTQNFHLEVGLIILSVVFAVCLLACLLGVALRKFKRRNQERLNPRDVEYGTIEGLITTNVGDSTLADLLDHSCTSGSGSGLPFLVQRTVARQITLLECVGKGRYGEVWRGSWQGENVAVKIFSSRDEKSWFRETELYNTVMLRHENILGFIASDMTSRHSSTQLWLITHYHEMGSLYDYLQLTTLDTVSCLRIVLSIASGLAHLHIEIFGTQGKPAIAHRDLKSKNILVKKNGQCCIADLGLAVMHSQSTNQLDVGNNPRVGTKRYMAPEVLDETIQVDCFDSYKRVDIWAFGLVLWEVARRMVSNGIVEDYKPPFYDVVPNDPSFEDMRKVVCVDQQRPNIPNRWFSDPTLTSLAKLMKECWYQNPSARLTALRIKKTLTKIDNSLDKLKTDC
In kind it is cell-based. To be noted: read-out: ALK2 IC50; NanoBRET, HEK293 cells.

For data set [2], the target named is T2, mutant ALK2 (R206H) (Homo sapiens, UniProt Q04771, R206H).
T2 sequence (Q04771 21-509 R206H): T1 sequence (Q04771 21-509) with R186H
In kind it is cell-based. The settings on record: read-out: ALK2 (R206H) IC50; NanoBRET, HEK293 cells. (In BRET a luciferase serves as donor, and the signal depends on an acceptor being close.)

The target in data set [3] is WT ALK1 (Homo sapiens, UniProt P37023). Nature of the data set: NanoBRET TE intracellular kinase assay. It counts as cell-based. To be noted: read-out: ALK1 IC50, HEK293 cells.
Data set [4] in a line: Metabolic stability in mouse liver microsomes. It counts as in vitro ADME. (In general: Liver microsomes are a subcellular fraction often used to study metabolism.)
Data set [5] is described as follows: Metabolic stability in human liver microsomes. It counts as in vitro ADME.
Data set [6] in a line: Dynamic solubility assay. It counts as physicochemical.
Data set [7] concerns 293 T-BRE-Luc cells. Nature of the data set: BMP-induced luciferase activity in 293 T-BRE-Luc reporter cells. It counts as cell-based. The procedure, abridged:
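293T cells stably carrying a BMP-responsive element–luciferase reporter, about 20,000 per well, attached overnight. Pretreated 30 min with DMSO vehicle or test compound (0.04, 0.2, 1, 5, 25 μM) in phenol-red-free DMEM with 2 mM glutamine and 2% heat-inactivated FBS. Then stimulated 6 h with BMP2 (5 ng/mL), BMP6 (500 ng/mL) or BMP7 (500 ng/mL). BrightGLO luminescence normalized to ligand-only samples; dose-response curves fitted.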

Data set [8] deals with FOP fibroblasts (GM00513). Briefly: pSMAD Western blot in primary FOP fibroblasts. In kind it is cell-based, human. The settings on record: FOP cells; for activin A-induced phosphorylation of SMAD1/5: 200 ng/mL activin A, inhibitor 1, 5 or 25 µM (LDN 1 µM); for BMP2-induced pSMAD1/5 activation: 5 ng/mL BMP2, inhibitor 1, 5 or 25 µM (LDN 1 µM). The procedure, abridged: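 Primary fibroblasts from a patient with FOP (GM00513) were pretreated for 30 min with test compound (1, 5 or 25 µM) or a reference inhibitor (1 µM). Cells then received vehicle (DMSO), 200 ng/mL activin A or 5 ng/mL BMP2 for 45 min, with inhibitor present. Lysates were Western blotted for pSMAD1/5, total SMAD1, total SMAD5 and GAPDH (loading control). For activin A, pSMAD2/3 was also blotted.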

Data set [9] concerns WT fibroblasts (GM01652). Nature of the data set: pSMAD1/5 Western blot in primary WT fibroblasts. To be noted: 5 ng/mL BMP2, inhibitor 1, 5 or 25 µM (LDN 1 µM). It counts as cell-based, human. On the technique in general: In western blotting, separated proteins are transferred to a membrane and probed.

Positions count from the first letter of the chain named. pIC50: −log10 of the molar value. In brackets after ≈: the same amount, converted by molar mass. Read-outs that look alike come from different tables or passages of the source.

Sequence of WT ALK1 (P37023 22-503): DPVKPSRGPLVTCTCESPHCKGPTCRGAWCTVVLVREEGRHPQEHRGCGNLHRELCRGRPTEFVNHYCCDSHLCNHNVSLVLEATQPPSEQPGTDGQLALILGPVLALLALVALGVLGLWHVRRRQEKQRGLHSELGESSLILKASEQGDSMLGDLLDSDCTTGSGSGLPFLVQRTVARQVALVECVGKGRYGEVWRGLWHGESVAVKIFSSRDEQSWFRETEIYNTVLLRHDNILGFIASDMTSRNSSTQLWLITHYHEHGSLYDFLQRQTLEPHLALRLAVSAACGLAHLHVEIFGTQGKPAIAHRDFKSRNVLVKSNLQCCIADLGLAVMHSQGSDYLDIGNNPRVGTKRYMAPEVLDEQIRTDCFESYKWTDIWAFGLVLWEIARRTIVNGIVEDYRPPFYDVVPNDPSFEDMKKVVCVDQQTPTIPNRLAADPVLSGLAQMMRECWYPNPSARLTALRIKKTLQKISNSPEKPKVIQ

`CNC(=O)[C@H]1C[C@H](n2c(-c3cc(OC)c(OC)c(OC)c3)nc3ccc(C(=O)NCCCN(C)C)cc32)C1` [CDD-2281]: the pIC50 in data set [1], in data set [2] and in data set [3] was less than 4.52 throughout. In addition, the “MLM t1/2” value came out at 804 min in [4] and 807 min in data set [4] (U, extremely unstable). Further, the “HLM t1/2” value in data set [5] amounted to 768 min; in data set [5] (U, extremely unstable), 769 min. In addition, the Solubility in [6] turned out to be 199.6 µM (≈ 105 µg/mL).
For `COc1cc(-c2nc3ccc(C(=O)NCCCN4CCN(c5ccccc5)CC4)cc3n2C2CCC2)cc(OC)c1OC` [CDD-2315], the pIC50 in [1] is 6.24; in data set [2], 5.91; in [3] it was less than 4.52; in data set [7] (read-out: IC50 of BMP2-induced luciferase activity, 5 ng/mL BMP2, 6 h), 5.83; in data set [7] (read-out: IC50 of BMP6-induced luciferase activity, 500 ng/mL BMP6, 6 h) it was 5.84; in [7] (read-out: IC50 of BMP7-induced luciferase activity, 500 ng/mL BMP7, 6 h) it was 6.01. Further, the “MLM t1/2” value in [4] (U, extremely unstable) is 6.3 min. Also, in data set [5] (U, extremely unstable), the “HLM t1/2” value was determined as 7.8 min. In data set [6], this compound returned a Solubility of 63.5 µM (≈ 37.1 µg/mL). In data set [8], the “activin A-induced phosphorylation of SMAD1/5” value was “significantly inhibit the activin A-induced phosphorylation of SMAD1/5 starting at the 1 µM concentration”. In addition, in data set [9], the “BMP2-induced pSMAD1/5 activation” value was “significantly reduced pSMAD1/5 at all the concentrations tested”.
Take `CNC(=O)[C@H]1C[C@H](n2c(-c3cc(F)cc(OC)c3)nc3ccc(C(=O)NCCCN4CCN(c5ccccc5)CC4)cc32)C1` [CDD-2340]: the results for the pIC50 in data set [1], in data set [2] and in data set [3] were 5.28, 5.03 and less than 4.52, respectively. For the same compound, the “MLM t1/2” value in data set [4] (U, extremely unstable) is 7.1 min. Moreover, the “HLM t1/2” value in [5] (U, extremely unstable) came to 24.4 min. The compound also returned a Solubility in data set [6] of 121.8 µM (≈ 72.9 µg/mL). In addition, the “BMP2-induced pSMAD1/5 activation” value was “only the highest concentration (25 µM) was sufficient to significantly reduce pSMAD1/5 activation” in [8]; “potently reduced BMP2-induced pSMAD1/5 activation in the WT fibroblasts at 5 and 25 µM” in data set [9]. In addition, the “activin A-induced phosphorylation of SMAD1/5” value in data set [8] was “significantly inhibit the activin A-induced phosphorylation of SMAD1/5 starting at the 1 µM concentration”.
Regarding `CNC(=O)[C@H]1C[C@H](n2c(-c3ccc(OC)c(OC)c3)nc3ccc(C(=O)NCCCN4CCN(c5cccc(C)c5C)CC4)cc32)C1` [CDD-2421], the pIC50 in data set [1] was 5.91; in data set [2] it was 5.62; in data set [3] it was less than 4.52. Further, the “MLM t1/2” value in [4] (U, extremely unstable) is 3.7 min. Moreover, the “HLM t1/2” value in [5] (U, extremely unstable) came out at 6.0 min. For the same compound, the Solubility in data set [6] is 44.8 µM (≈ 28.6 µg/mL).
As to `COc1cc(-c2nc3ccc(C(=O)NCC4(O)CCN(Cc5ccccc5)CC4)cc3n2C2CCC2)cc(OC)c1OC` [CDD-2795], the pIC50 in data set [1] is 6.41; in [2] it was 6.34; in [3], 5.07. For the same compound, the “MLM t1/2” value in [4] (U, extremely unstable) was 2.9 min. Moreover, in [5] (U, extremely unstable), the “HLM t1/2” value stood at 17.0 min. The same compound came in with a Solubility in [6] of 141.5 µM (≈ 82.7 µg/mL).
Regarding `c1ccc2c(-c3cnn4cc(-c5ccc(N6CCNCC6)cc5)cnc34)ccnc2c1` [LDN-193189, reference compound], the “BMP2-induced pSMAD1/5 activation” value in data set [8] and in data set [9] was “effectively suppressed pSMAD1/5 activation” in each case. In addition, the “activin A-induced phosphorylation of SMAD1/5” value in [8] was “effectively suppressed pSMAD1/5 activation”.

A word on the pIC50: it is the IC50 on a negative log10 scale, so that one unit is a factor of ten. What is called Solubility is how much of the substance goes into solution per volume. A higher Solubility goes with a readily soluble substance.
